Measurements as given in ChEMBL document CHEMBL1649135, “Use of a surface plasmon resonance method to investigate antibiotic and plasma protein interactions” (Antimicrob Agents Chemother, 2009).
≈ marks a conversion by molar mass, not a printed value.

Legend:
Staphylococcus aureus [1] = assay: Antimicrobial activity against Staphylococcus aureus CIP 76.25 by microdilution method in presence of 50% human serum; type: functional
Method in brief: (§1)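 Broth microdilution MICs against S. aureus CIP 76.25 by CLSI (formerly NCCLS) standard methods, run in duplicate. Each test medium was supplemented with one serum component: 50% human serum, 4% HSA, 0.1% AGP or 1.6% human gamma globulins. These levels were chosen to match normal physiological concentrations. MIC was read as in standard testing.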

Staphylococcus aureus [2] = assay: Antimicrobial activity against Staphylococcus aureus CIP 76.25 by microdilution method in presence of 1.6% gamma globulin; type: functional; method in brief: as §1
Albumin [3] = target: T1, Albumin (Homo sapiens, UniProt P02768); assay: Binding affinity to human serum albumin assessed as fraction of binding sites occupied by compound at 22 to 44 ug/ml by SPR; type: ADME; details: isolated protein
Method in brief: (§2)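 HSA amine-coupled on CM5 chip at 25°C, with a reference flow cell lacking protein. Compound in PBS with 5% DMSO, injected at 400 to 0.1 µM in twofold dilutions, 50 µl/min, 30 s association and 30 s dissociation. Reference-subtracted responses read 10 s into injection and DMSO-corrected. Fraction of sites occupied plotted against drug concentration from dose-response curves.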

Staphylococcus aureus [4] = assay: Antimicrobial activity against Staphylococcus aureus CIP 76.25 by microdilution method in presence of 0.1% alpha-1-acid glycoprotein; type: functional; method in brief: as §1
[5] = Protein binding in serum; type: ADME, cell-free; details: read-out: PB (converted)
Staphylococcus aureus [6] = assay: Antimicrobial activity against Staphylococcus aureus CIP 76.25 by microdilution method in presence of 4% human serum albumin; type: functional; method in brief: as §1
Staphylococcus aureus [7] = assay: Antimicrobial activity against Staphylococcus aureus CIP 76.25 by microdilution method; type: functional
Method in brief: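 S. aureus CIP 76.25 MICs determined in duplicate by CLSI standard broth microdilution.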

Albumin [8] = target: T1, Albumin; assay: Binding affinity to human serum albumin assessed as fraction of binding sites occupied by compound at 180 ug/ml by SPR; type: ADME; details: isolated protein; method in brief: as §2
Albumin [9] = target: T1, Albumin; assay: Binding affinity to first site on human serum albumin by SPR; type: ADME
Method in brief: (§3)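 SPR on a BIACORE 3000 at 25°C. HSA was amine-coupled to a CM5 chip at 40 µg/ml in 10 mM acetate, pH 5.2. Drug was injected from 400 µM to 0.1 µM in twofold dilutions in PBS with 5% DMSO at 50 µl/min, with 30 s association and 30 s dissociation. Responses were reference-subtracted, read 10 s into the injection and DMSO-corrected. Dose-response curves gave KD or fraction of sites occupied.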

[10] = Binding affinity to human alpha-1-acid glycoprotein assessed as compound binding sites level by SPR; type: ADME
Method in brief: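 Ranking by SPR at 25°C. AGP was PDEA-modified and thiol-coupled to a CM5 chip; a reference surface carried no protein. Drugs at 250 µM in PBS with 5% DMSO were injected in randomized duplicates for 30 s at 50 µl/min. Responses were DMSO-calibration-corrected and normalized to a 10,000-RU immobilization level. Experiments were run in triplicate, mean ± SE.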

Albumin [11] = target: T1, Albumin; assay: Binding affinity to human serum albumin assessed as fraction of binding sites occupied by compound at 146 to 220 ug/ml by SPR; type: ADME; details: isolated protein; method in brief: as §3
Albumin [12] = target: T1, Albumin; assay: Binding affinity to human serum albumin assessed as fraction of binding sites occupied by compound at 160 ug/ml by SPR; type: ADME; details: isolated protein; method in brief: as §2
Albumin [13] = target: T1, Albumin; assay: Binding affinity to human serum albumin assessed as fraction of binding sites occupied by compound at 215 to 430 ug/ml by SPR; type: ADME; details: isolated protein; method in brief: as §2
Albumin [14] = target: T1, Albumin; assay: Binding affinity to human serum albumin assessed as fraction of binding sites occupied by compound at 20 ug/ml by SPR; type: ADME; details: isolated protein; method in brief: as §2
Albumin [15] = target: T1, Albumin; assay: Binding affinity to human serum albumin assessed as fraction of binding sites occupied by compound at 130 to 180 ug/ml by SPR; type: ADME; details: isolated protein; method in brief: as §3
Albumin [16] = target: T1, Albumin; assay: Binding affinity to human serum albumin assessed as fraction of binding sites occupied by compound at 7 to 15 ug/ml by SPR; type: ADME; details: isolated protein; method in brief: as §3
Albumin [17] = target: T1, Albumin; assay: Binding affinity to human serum albumin assessed as fraction of binding sites occupied by compound at 120 ug/ml by SPR; type: ADME; details: isolated protein; method in brief: as §3
Albumin [18] = target: T1, Albumin; assay: Binding affinity to human serum albumin assessed as fraction of binding sites occupied by compound at 60 ug/ml by SPR; type: ADME; details: isolated protein; method in brief: as §3
Albumin [19] = target: T1, Albumin; assay: Binding affinity to human serum albumin assessed as fraction of binding sites occupied by compound at 80 to 120 ug/ml by SPR; type: ADME; details: isolated protein; method in brief: as §3
Albumin [20] = target: T1, Albumin; assay: Binding affinity to human serum albumin assessed as fraction of binding sites occupied by compound at 245 ug/ml by SPR; type: ADME; details: isolated protein; method in brief: as §3
Albumin [21] = target: T1, Albumin; assay: Binding affinity to human serum albumin assessed as fraction of binding sites occupied by compound at >325 ug/ml by SPR; type: ADME; details: isolated protein; method in brief: as §3

T1 sequence (P02768 whole entry): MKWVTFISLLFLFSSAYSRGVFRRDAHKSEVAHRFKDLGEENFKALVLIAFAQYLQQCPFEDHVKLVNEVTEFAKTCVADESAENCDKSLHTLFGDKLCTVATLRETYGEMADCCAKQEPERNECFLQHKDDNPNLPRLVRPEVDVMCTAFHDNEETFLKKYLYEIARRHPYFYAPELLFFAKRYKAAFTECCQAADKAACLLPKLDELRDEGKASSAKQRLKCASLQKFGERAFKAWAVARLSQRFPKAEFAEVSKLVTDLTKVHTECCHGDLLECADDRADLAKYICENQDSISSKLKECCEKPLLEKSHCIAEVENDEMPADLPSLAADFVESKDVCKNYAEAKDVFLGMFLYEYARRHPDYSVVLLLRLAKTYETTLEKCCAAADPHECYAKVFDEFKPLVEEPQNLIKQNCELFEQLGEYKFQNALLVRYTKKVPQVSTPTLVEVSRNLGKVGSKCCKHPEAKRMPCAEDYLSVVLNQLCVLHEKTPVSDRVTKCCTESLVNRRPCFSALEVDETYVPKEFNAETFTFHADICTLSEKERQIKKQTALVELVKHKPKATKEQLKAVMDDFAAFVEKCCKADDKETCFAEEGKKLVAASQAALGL

Compound | MIC (Staphylococcus aureus [1]) [µg/mL] | MIC (Staphylococcus aureus [2]) [µg/mL] | MIC (Staphylococcus aureus [4]) [µg/mL] | fraction unbound [5] | MIC (Staphylococcus aureus [6]) [µg/mL] | MIC (Staphylococcus aureus [7]) [µg/mL] | Kd (Albumin [9]) [µM] | Ratio [10] | other results
CO/N=C(\C(=O)N[C@@H]1C(=O)N2C(C(=O)O)=C(COC(C)=O)CS[C@H]12)c1csc(N)n1 [CEFOTAXIME] | 4 | 2 | 1 | 0.97 | 1 | 0.781 (≈ 1.71 µM) | 12 | < 1 | Ratio (Albumin [3]): 0.5; Ratio (Albumin [8]): 1
CC[C@H]1OC(=O)[C@H](C)[C@@H](O[C@H]2C[C@@](C)(OC)[C@@H](O)[C@H](C)O2)[C@H](C)[C@@H](O[C@@H]2O[C@H](C)C[C@H](N(C)C)[C@H]2O)[C@](C)(O)C[C@@H](C)C(=O)[C@H](C)[C@@H](O)[C@]1(C)O [ERYTHROMYCIN] | 2 | 2 | 2 | 0.81 | 2 | 0.195 (≈ 0.266 µM) | 12 | < 1 | Ratio (Albumin [11]): 0.5
CC(=O)O[C@H]1C[C@@]2(C)[C@@H](C[C@@H](O)[C@H]3[C@@]4(C)CC[C@@H](O)[C@@H](C)[C@@H]4CC[C@@]32C)/C1=C(\CCC=C(C)C)C(=O)O [FUSIDIC ACID] | 1020 | 2 | 2 | 0.03 | 256 | 0.049 (≈ 0.0948 µM) | 12 | < 1 | Ratio (Albumin [12]): 1; Ratio (Albumin [13]): 1.5; Ratio (Albumin [14]): 0.5
CCC[C@@H]1C[C@@H](C(=O)N[C@@H]([C@H]2O[C@H](SC)[C@H](O)[C@@H](O)[C@H]2O)[C@@H](C)O)N(C)C1 [LINCOMYCIN] | 2 | 1 | 2 | 0.25 | 2 | 0.391 (≈ 0.962 µM) | 12 | < 1 | Ratio (Albumin [15]): 0.5
CN(C)c1ccc(O)c2c1C[C@H]1C[C@H]3[C@H](N(C)C)C(O)=C(C(N)=O)C(=O)[C@@]3(O)C(O)=C1C2=O [MINOCYCLINE] | 4 | 1 | 1 | 0.46 | 4 | 0.195 (≈ 0.426 µM) | 12 | < 1 | 
CO[C@@H]1[C@@H](OC(N)=O)[C@@H](O)[C@H](Oc2ccc3c(O)c(NC(=O)c4ccc(O)c(CC=C(C)C)c4)c(=O)oc3c2C)OC1(C)C [NOVOBIOCIN] | 1020 | 2 | 2 |  | 256 | 0.049 (≈ 0.08 µM) | 12 | < 1 | Ratio (Albumin [16]): 0.5; Ratio (Albumin [17]): 1.5; Ratio (Albumin [18]): 1
CC1COc2c(N3CCN(C)CC3)c(F)cc3c(=O)c(C(=O)O)cn1c23 (configuration not stated) [OFLOXACIN] | 2 | 2 | 1 |  | 1 | 0.195 (≈ 0.54 µM) | 12 |  | 
CO[C@H]1/C=C/O[C@@]2(C)Oc3c(C)c(O)c4c(O)c(c(/C=N/N5CCN(C)CC5)c(O)c4c3C2=O)NC(=O)/C(C)=C\C=C\[C@H](C)[C@H](O)[C@@H](C)[C@@H](O)[C@@H](C)[C@H](OC(C)=O)[C@@H]1C [RIFAMPIN] | 4 | 2 | 1 | 0.36 | 4 | 0.049 (≈ 0.0595 µM) | 12 | < 1 | Ratio (Albumin [19]): 1; Ratio (Albumin [20]): 0.5; Ratio (Albumin [21]): 1.5
CN[C@H](CC(C)C)C(=O)N[C@H]1C(=O)N[C@@H](CC(N)=O)C(=O)N[C@H]2C(=O)N[C@H]3C(=O)N[C@H](C(=O)N[C@H](C(=O)O)c4cc(O)cc(O)c4-c4cc3ccc4O)[C@H](O)c3ccc(c(Cl)c3)Oc3cc2cc(c3O[C@@H]2O[C@H](CO)[C@@H](O)[C@H](O)[C@H]2O[C@H]2C[C@](C)(N)[C@H](O)[C@H](C)O2)Oc2ccc(cc2Cl)[C@H]1O [VANCOMYCIN] |  |  |  | 0.9 |  | 0.781 (≈ 0.539 µM) | 12 |  | 
